T cruzi inh: blocks replication of Trypanosoma cruzi; T. cruzi beta-gal in NIH3T3, luminescence, 90 h; inhibition, % (concentration not given with the values); 1.4% of 300,000 active; AID 1885;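 active means mean inhibition across valid replicates above about 55%, limit read from the data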;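 further: signal also drops with host cell toxicity which is not excluded here; 0% = plate median of DMSO wells and 100% = zero luminescence signal; higher percent means less beta-gal luminescence so fewer parasites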
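System: NIH/3T3 fibroblasts plus reporter T. cruzi. Medium: DMEM plus 2% FBS. Probe or stimulus: 5000 reporter trypomastigotes per well. Compound: single 50 nL compound addition per well in DMSO. Incubation: co-culture of at least 90 h after 3 h attachment. Detection: GalScreen β-gal luminescence, detergent lysis, 60 min. Evaluation: parasite load inhibition, %.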
H9c2 TAG inh: reduces triacylglycerol accumulation in H9c2 cells; Nile Red lipid (TAG) fluorescence; cells loaded with 200 µM oleic acid; inhibition, % at 12.5 µM; 0.66% of 230,000 active;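 active means pattern-corrected inhibition of lipid staining of at least 50% with the nuclear-stain viability signal not falling by more than 50%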;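 further: 0% = DMSO wells and 100% = triacsin C control wells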
Calb FLC: affects C. albicans growth with fluconazole; C. albicans CaCi-2 + fluconazole, Alamar Blue growth, 48 h; growth inhibition, % (test concentration not listed); 0.57% of 300,000 active; AID 1979;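 active means growth inhibition above about 58% in most replicates, limit read from the data, passing the limit was not always enough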;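 further: all wells also contain fluconazole at 8 µg/ml as a sub-toxic cotreatment; 0% = median of DMSO wells and 100% = median of geldanamycin control wells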
CSC inhib: blocks cancer stem cells; cancer stem cell-like cells viability, luminescence; inhibition, % at 7.5 µM; 1.1% of 300,000 active; in the data active means inhibition above about 75%; tested in HMLE shEcad cells
Beta apoptosis: beta cell apoptosis inhibition; AID 435005; 0.8% of 300,000 active; protection from apoptosis, % (no concentration beside the values); INS-1E cytokine-induced death, ATP luminescence, 48 h; percent of positive-control rescue, neutral wells zero;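 active means Every replicate reaches about 75%, or at least half do and their mean reaches it too, limit read from the data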;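 further: 0% = cytokine-treated negative control wells and 100% = positive control rescue; higher means more ATP so stronger rescue from cytokine killing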
A1 inh: inhibitors of the anti-apoptotic protein A1, read as caspase activation. MEF A1-2A-BIM cells, Caspase-Glo 3/7 luminescence, 3 h; percent of clofoctol response, vehicle zero. caspase activation, % (no concentration beside the values). 0.066% of 330,000 active;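 active means over half of replicate activation scores above 10%, or exactly half above 10 with the replicate mean above 10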
H9c2 TAG conf: confirmation of triacylglycerol accumulation inhibitors; shares compounds with H9c2 TAG inh; H9c2 lipid accumulation, Nile Red fluorescence; cells loaded with 200 µM oleic acid; inhibition, % at 12.5 µM; 71% of 990 active;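 active means mean inhibition across replicates of 40% or more; inactive means mean inhibition below 40%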;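 further: plate controls were DMSO only wells for no effect and Triacsin C treated wells for full effect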
* = called active by the depositor. An excerpt weighted towards active compounds, which were near 3.1% of everything screened.

COc1ccc(C(C(=O)NC(C)(C)C)N(Cc2ccco2)C(=O)CCC(=O)Nc2cc(C)on2)cc1 (stereo not given) was read as T cruzi inh -3, H9c2 TAG inh 56*, Calb FLC 10, CSC inhib 9, Beta apoptosis 1, A1 inh -1 and H9c2 TAG conf 46*.
Screening COc1cc(C(CCN2CCCC(C)C2)c2c(OC)cc(OC)c3c(-c4ccccc4)cc(=O)oc23)cc(OC)c1OC (stereo not given) returned T cruzi inh 48, H9c2 TAG inh 74*, Calb FLC 1, CSC inhib 15, Beta apoptosis 14, A1 inh -1 and H9c2 TAG conf 78*.
For CCN(CC)CCNC(=O)C(Cl)=C1C(Cl)=C(Cl)C(Cl)=C1Cl the results were H9c2 TAG inh 78* and H9c2 TAG conf 74*.
Screening O=C(O)C(SC(C(=O)O)c1ccccc1)c1ccccc1 (stereo not given) returned H9c2 TAG inh -5.
`NC(Cc1ccc(Cl)cc1)c1csc(NC(=O)NCCc2ccccc2)n1` (stereo not given) gave H9c2 TAG inh 74* and H9c2 TAG conf 42*.
Screening Cc1noc(C)c1S(=O)(=O)N(C)C[C@H]1Oc2ccc(NC(=O)Cc3ccccc3)cc2C(=O)N([C@H](C)CO)C[C@@H]1C returned H9c2 TAG inh -5, Beta apoptosis 1 and A1 inh 0.
Cc1ccc2nc(NNC(=O)c3ccc(S(=O)(=O)N4CCc5ccccc5C4)cc3)sc2c1 was read as T cruzi inh 71*, H9c2 TAG inh 19, Calb FLC 59, CSC inhib 102*, Beta apoptosis 98* and A1 inh inconclusive.
For CCC1Oc2ccc(C)cc2N(CC(=O)N(Cc2ccc(C)o2)C2CC(C)(C)NC(C)(C)C2)C1=O (stereo not given) the results were T cruzi inh 15, H9c2 TAG inh 28, Calb FLC -35, CSC inhib -7, Beta apoptosis -1 and A1 inh 0.
Screening COc1ccc(-c2noc(-c3ccccc3C(=O)Nc3cccnc3)n2)cc1 returned T cruzi inh 2, H9c2 TAG inh 57*, Calb FLC -4, CSC inhib -6, Beta apoptosis -2, A1 inh 0 and H9c2 TAG conf 33.
For CCN1CCN(c2ncc3c(n2)CC(c2cc(OC)c(OC)c(OC)c2)CC3=O)CC1 (stereo not given) the results were T cruzi inh 6, H9c2 TAG inh 60*, Calb FLC 12, CSC inhib 40, Beta apoptosis 41, A1 inh 1 and H9c2 TAG conf 82*.
Cc1ccc(CN(C(=O)c2ccccc2[N+](=O)[O-])C2CCS(=O)(=O)C2)o1 (stereo not given) was read as T cruzi inh -2, Calb FLC 4, CSC inhib -17, Beta apoptosis 1 and A1 inh 1.
CN(C)c1ncnc2c1ncn2C1OC(CO)C(O)C1O (stereo not given) was read as T cruzi inh inconclusive, H9c2 TAG inh 75*, Calb FLC -2, Beta apoptosis 69, A1 inh 3 and H9c2 TAG conf 46*.
`CC(=O)NC(c1ccc(Cl)cc1)c1ccc2cccnc2c1O` (stereo not given) gave H9c2 TAG inh 84.
`CC1Cc2ccccc2N1C(=O)c1ccc2nccnc2c1` (stereo not given) gave T cruzi inh -12, H9c2 TAG inh -2, Calb FLC -23, CSC inhib -10, Beta apoptosis -2 and A1 inh 0.
Screening N#CC(c1ccccn1)c1ncc(C(F)(F)F)cc1Cl (stereo not given) returned T cruzi inh -3, H9c2 TAG inh 7, Calb FLC 10, CSC inhib -4, Beta apoptosis -3 and A1 inh 2.

From PubChem BioAssay
